Experiment [1] addresses Protein farnesyltransferase subunit beta (Homo sapiens) (UniProt P49356). Briefly: Substrate activity for FTase assessed as increase in fluorescence by spectrofluorimetry in presence of farnesyl diphosphate relative to DnGCVLS. The arrangement: concentration or dose not given beside the values.
Experiment [2] shares this target. Briefly: Activity at FTase assessed as formation of farnesylated peptide after 60 mins by HPLC. Put shortly: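 Peptide (3 μM) with 9 μM FPP and recombinant mammalian FTase (0.05 μM), incubated 60 min. HPLC scored conversion to farnesylated peptide: complete; nearly complete; 25% to 50%; less than 25%; no product.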

Results on 28 compounds are retold here after ChEMBL document CHEMBL1153232, “Synthesis and screening of a CaaL peptide library versus FTase reveals a surprising number of substrates” (Bioorg Med Chem Lett, 2010).

Each structure is given as a SMILES string. Calls of active or inactive are those of the source. The rule behind the calls is not given here. Peptide text beside a SMILES is read from it. * marks the point of attachment. Dansyl = CN(C)c1cccc2c(S(=O)(=O)*)cccc12

Chain of Protein farnesyltransferase subunit beta (Homo sapiens) (P49356 whole entry): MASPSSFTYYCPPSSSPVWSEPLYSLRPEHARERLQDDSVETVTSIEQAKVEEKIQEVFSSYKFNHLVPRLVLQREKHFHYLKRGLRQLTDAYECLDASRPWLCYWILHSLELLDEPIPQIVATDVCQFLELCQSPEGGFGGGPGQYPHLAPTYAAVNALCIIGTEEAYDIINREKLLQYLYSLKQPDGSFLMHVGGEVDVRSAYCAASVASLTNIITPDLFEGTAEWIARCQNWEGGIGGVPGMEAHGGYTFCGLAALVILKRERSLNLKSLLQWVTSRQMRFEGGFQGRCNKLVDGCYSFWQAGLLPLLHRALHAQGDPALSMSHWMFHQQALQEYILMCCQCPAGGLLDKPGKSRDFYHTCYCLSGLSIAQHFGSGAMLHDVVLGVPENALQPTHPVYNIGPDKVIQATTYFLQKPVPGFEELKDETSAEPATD

`CC(C)C[C@H](NC(=O)[C@H](CC(C)C)NC(=O)[C@H](C)NC(=O)[C@H](CS)NC(=O)CNS(=O)(=O)c1cccc2c(N(C)C)cccc12)C(=O)O` (Dansyl-GCALL-OH): in experiment [1], the Activity was below 5%.

With `CC(C)C[C@H](NC(=O)[C@H](C)NC(=O)[C@@H](NC(=O)[C@H](CS)NC(=O)CNS(=O)(=O)c1cccc2c(N(C)C)cccc12)[C@@H](C)O)C(=O)O` (Dansyl-GCTAL-OH), the outcome in experiment [2] was inactive. Further, in experiment [1], the Activity amounted to 0%.

Consider `CC(C)C[C@H](NC(=O)[C@H](CC(C)C)NC(=O)[C@H](CCC(N)=O)NC(=O)[C@H](CS)NC(=O)CNS(=O)(=O)c1cccc2c(N(C)C)cccc12)C(=O)O` (Dansyl-GCQLL-OH), for which the Activity was below 25% in experiment [2] and 0% in experiment [1].

For the compound `CC(C)C[C@H](NC(=O)[C@H](CCCCN)NC(=O)[C@H](CCC(=O)O)NC(=O)[C@H](CS)NC(=O)CNS(=O)(=O)c1cccc2c(N(C)C)cccc12)C(=O)O` (Dansyl-GCEKL-OH), the outcome in experiment [2] was inactive. Further, the Activity in experiment [1] was determined as 0%.

On to `CC(C)C[C@H](NC(=O)[C@H](CC(N)=O)NC(=O)[C@H](CCC(N)=O)NC(=O)[C@H](CS)NC(=O)CNS(=O)(=O)c1cccc2c(N(C)C)cccc12)C(=O)O` (Dansyl-GCQNL-OH), for which the outcome in experiment [2] was inactive. Further, in experiment [1], the Activity amounted to 0%.

As for `CC(C)C[C@H](NC(=O)[C@@H]1CCCN1C(=O)[C@H](Cc1cnc[nH]1)NC(=O)[C@H](CS)NC(=O)CNS(=O)(=O)c1cccc2c(N(C)C)cccc12)C(=O)O` (Dansyl-GCHPL-OH), in experiment [2], the outcome was inactive. Moreover, in experiment [1], the Activity was determined as 0%.

Take `CC(C)C[C@H](NC(=O)[C@H](CCC(N)=O)NC(=O)[C@H](CO)NC(=O)[C@H](CS)NC(=O)CNS(=O)(=O)c1cccc2c(N(C)C)cccc12)C(=O)O` (Dansyl-GCSQL-OH): the outcome in experiment [2] was inactive. Also, in experiment [1], the Activity was determined as 0%.

`CC(C)C[C@H](NC(=O)[C@@H](NC(=O)[C@H](CCCCN)NC(=O)[C@H](CS)NC(=O)CNS(=O)(=O)c1cccc2c(N(C)C)cccc12)C(C)C)C(=O)O` (Dansyl-GCKVL-OH): the Activity in experiment [1] was below 5%.

With `CC(C)C[C@H](NC(=O)[C@@H](NC(=O)[C@H](CC(C)C)NC(=O)[C@H](CS)NC(=O)CNS(=O)(=O)c1cccc2c(N(C)C)cccc12)C(C)C)C(=O)O` (Dansyl-GCLVL-OH), in experiment [1], the Activity is below 5%.

For `CC(C)C[C@H](NC(=O)[C@H](Cc1ccccc1)NC(=O)[C@H](CO)NC(=O)[C@H](CS)NC(=O)CNS(=O)(=O)c1cccc2c(N(C)C)cccc12)C(=O)O` (Dansyl-GCSFL-OH), the outcome in experiment [2] was inactive. In addition, the Activity in experiment [1] worked out at 0%.

In the case of `CC[C@H](C)[C@H](NC(=O)[C@H](CC(C)C)NC(=O)[C@H](CS)NC(=O)CNS(=O)(=O)c1cccc2c(N(C)C)cccc12)C(=O)N[C@@H](CC(C)C)C(=O)O` (Dansyl-GCLIL-OH), the outcome in experiment [2] was Active. Also, the Activity in experiment [1] was below 5%.

On to `CC(C)C[C@H](NC(=O)[C@H](CC(C)C)NC(=O)[C@H](CC(C)C)NC(=O)[C@H](CS)NC(=O)CNS(=O)(=O)c1cccc2c(N(C)C)cccc12)C(=O)O` (Dansyl-GCLLL-OH), for which the Activity in experiment [1] is below 5%.

As to `CC(C)C[C@H](NC(=O)CNC(=O)CNC(=O)[C@H](CS)NC(=O)CNS(=O)(=O)c1cccc2c(N(C)C)cccc12)C(=O)O` (Dansyl-GCGGL-OH), in experiment [2], the result was inactive. Moreover, the Activity in experiment [1] amounted to 0%.

For `CC(C)C[C@H](NC(=O)[C@@H](NC(=O)[C@H](CO)NC(=O)[C@H](CS)NC(=O)CNS(=O)(=O)c1cccc2c(N(C)C)cccc12)[C@@H](C)O)C(=O)O` (Dansyl-GCSTL-OH), the outcome in experiment [2] was inactive. In addition, in experiment [1], the Activity is 0%.

As for `CC(C)C[C@H](NC(=O)CNC(=O)[C@@H](NC(=O)[C@H](CS)NC(=O)CNS(=O)(=O)c1cccc2c(N(C)C)cccc12)C(C)C)C(=O)O` (Dansyl-GCVGL-OH), the outcome in experiment [2] was inactive. Also, in experiment [1], the Activity worked out at 0%.

For `CC(C)C[C@H](NC(=O)[C@@H]1CCCN1C(=O)[C@H](CC(N)=O)NC(=O)[C@H](CS)NC(=O)CNS(=O)(=O)c1cccc2c(N(C)C)cccc12)C(=O)O` (Dansyl-GCNPL-OH), in experiment [2], the outcome was inactive. The Activity in experiment [1] came out at 0%.

With `CC[C@H](C)[C@H](NC(=O)[C@@H]1CCCN1C(=O)[C@H](CS)NC(=O)CNS(=O)(=O)c1cccc2c(N(C)C)cccc12)C(=O)N[C@@H](CC(C)C)C(=O)O` (Dansyl-GCPIL-OH), in experiment [1], the Activity was below 5%.

As to `CC(C)C[C@H](NC(=O)[C@H](CC(C)C)NC(=O)[C@@H](NC(=O)[C@H](CS)NC(=O)CNS(=O)(=O)c1cccc2c(N(C)C)cccc12)[C@@H](C)O)C(=O)O` (Dansyl-GCTLL-OH), the Activity in experiment [1] came out at 0%.

On to `CC(C)C[C@H](NC(=O)[C@H](CC(C)C)NC(=O)[C@H](CO)NC(=O)[C@H](CS)NC(=O)CNS(=O)(=O)c1cccc2c(N(C)C)cccc12)C(=O)O` (Dansyl-GCSLL-OH), for which the figures for the Activity in experiment [2] and in experiment [1] were below 25% and 0%, respectively.

As for `CC(C)C[C@H](NC(=O)[C@H](CC(C)C)NC(=O)[C@H](CCCNC(=N)N)NC(=O)[C@H](CS)NC(=O)CNS(=O)(=O)c1cccc2c(N(C)C)cccc12)C(=O)O` (Dansyl-GCRLL-OH), in experiment [1], the Activity is below 5%.

For the compound `CSCC[C@H](NC(=O)[C@H](CS)NC(=O)CNS(=O)(=O)c1cccc2c(N(C)C)cccc12)C(=O)N[C@@H](CCC(=O)O)C(=O)N[C@@H](CC(C)C)C(=O)O` (Dansyl-GCMEL-OH), in experiment [2], the outcome was inactive. In experiment [1], the Activity was 0%.

In the case of `CC(C)C[C@H](NC(=O)[C@H](Cc1ccc(O)cc1)NC(=O)[C@H](C)NC(=O)[C@H](CS)NC(=O)CNS(=O)(=O)c1cccc2c(N(C)C)cccc12)C(=O)O` (Dansyl-GCAYL-OH), the outcome in experiment [2] was inactive. Further, the Activity in experiment [1] stood at 0%.

As to `CC(C)C[C@H](NC(=O)[C@H](CS)NC(=O)CNC(=O)[C@H](CS)NC(=O)CNS(=O)(=O)c1cccc2c(N(C)C)cccc12)C(=O)O` (Dansyl-GCGCL-OH), the outcome in experiment [2] was inactive. Moreover, the Activity in experiment [1] amounted to 0%.

In the case of `CC(C)C[C@H](NC(=O)[C@H](CC(C)C)NC(=O)[C@H](CS)NC(=O)[C@H](CS)NC(=O)CNS(=O)(=O)c1cccc2c(N(C)C)cccc12)C(=O)O` (Dansyl-GCCLL-OH), the Activity in experiment [1] was below 5%.

In the case of `CC(C)C[C@H](NC(=O)[C@H](CO)NC(=O)[C@H](CS)NC(=O)[C@H](CS)NC(=O)CNS(=O)(=O)c1cccc2c(N(C)C)cccc12)C(=O)O` (Dansyl-GCCSL-OH), the result in experiment [2] was inactive. The Activity in experiment [1] turned out to be 0%.

On to `CC(C)C[C@H](NC(=O)[C@H](CCC(N)=O)NC(=O)[C@H](CC(C)C)NC(=O)[C@H](CS)NC(=O)CNS(=O)(=O)c1cccc2c(N(C)C)cccc12)C(=O)O` (Dansyl-GCLQL-OH), for which the Activity in experiment [2] was below 25%; in experiment [1] it was 0%.

With `CC(C)C[C@H](NC(=O)[C@H](CC(C)C)NC(=O)[C@@H](NC(=O)[C@H](CS)NC(=O)CNS(=O)(=O)c1cccc2c(N(C)C)cccc12)C(C)C)C(=O)O` (Dansyl-GCVLL-OH), the Activity in experiment [1] was below 5%.

In the case of `CC(C)C[C@H](NC(=O)[C@@H](NC(=O)[C@H](CO)NC(=O)[C@H](CS)NC(=O)CNS(=O)(=O)c1cccc2c(N(C)C)cccc12)C(C)C)C(=O)O` (Dansyl-GCSVL-OH), the Activity in experiment [1] was found to be 0%.
